Assay results from ChEMBL document CHEMBL1165950, “Design and synthesis of new potent anticancer pyrazoles with high FLT3 kinase inhibitory selectivity” (Bioorg Med Chem, 2010).

Experiments:
Type in all cases: functional
HCC 2998 = assay: Cytotoxicity against human HCC2998 cells assessed as cell growth at 10 uM; details: read-out: Activity
Summary of the method: (§1)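 Single-dose NCI-60 screen at 10 µM. Cells were grown in RPMI 1640 with 5% FBS and 2 mM L-glutamine, then treated for 48 h at 37 °C. Protein was measured by SRB staining with absorbance at 515 nm. Percentage growth was recorded, and inhibition percentage was calculated as 100 minus growth percentage.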

HOP-62 = assay: Cytotoxicity against human HOP62 cells assessed as cell growth at 10 uM; details: read-out: Activity; summary of the method: as §1
LOX IMVI = assay: Cytotoxicity against human LOXIMVI cells assessed as cell growth at 10 uM; details: read-out: Activity
Summary of the method: (§2)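 NCI-60 screen: cells grown in RPMI 1640 with 5% FBS and 2 mM L-glutamine, plated at 5000–40,000 cells/well according to doubling time, and preincubated 24 h at 37 °C, 5% CO2. The single 10 µM dose (DMSO stock) was added, then incubated 48 h. Cells were TCA-fixed and stained with 0.4% SRB, read at 515 nm, and growth % calculated against time-zero and control plates.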

SK-MEL-28 = assay: Cytotoxicity against human SK-MEL-28 cells assessed as cell growth at 10 uM; details: read-out: Activity; summary of the method: as §2
MDA-MB-468 = assay: Cytotoxicity against human MDA-MB-468 cells assessed as cell growth at 10 uM; details: read-out: Activity; summary of the method: as §2
SNB-19 = assay: Cytotoxicity against human SNB19 cells assessed as cell growth at 10 uM; details: read-out: Activity; summary of the method: as §2
SR = assay: Cytotoxicity against human SR cells assessed as cell growth at 10 uM; details: read-out: Activity; summary of the method: as §2
U-251 = assay: Cytotoxicity against human U251 cells assessed as cell growth at 10 uM; details: read-out: Activity; summary of the method: as §2
OVCAR-3 = assay: Cytotoxicity against human OVCAR-3 cells assessed as cell growth at 10 uM; details: read-out: Activity; summary of the method: as §2
NCI-H23 = assay: Cytotoxicity against human NCI-H23 cells assessed as cell growth at 10 uM; details: read-out: Activity; summary of the method: as §2
NCI-H322M = assay: Cytotoxicity against human NCI-H322M cells assessed as cell growth at 10 uM; details: read-out: Activity; summary of the method: as §2
COLO 205 = assay: Cytotoxicity against human COLO205 cells assessed as cell growth at 10 uM; details: read-out: Activity; summary of the method: as §1
CAKI-1 = assay: Cytotoxicity against human Caki1 cells assessed as cell growth at 10 uM; details: read-out: Activity; summary of the method: as §1
ACHN = assay: Cytotoxicity against human ACHN cells assessed as cell growth at 10 uM; details: read-out: Activity; summary of the method: as §1
OVCAR-8 = assay: Cytotoxicity against human OVCAR8 cells assessed as cell growth at 10 uM; details: read-out: Activity; summary of the method: as §2
SK-MEL-5 = assay: Cytotoxicity against human SK-MEL-5 cells assessed as cell growth at 10 uM; details: read-out: Activity; summary of the method: as §2
HT-29 = assay: Cytotoxicity against human HT-29 cells assessed as cell growth at 10 uM; details: read-out: Activity; summary of the method: as §1
OVCAR-5 = assay: Cytotoxicity against human OVCAR5 cells assessed as cell growth at 10 uM; details: read-out: Activity; summary of the method: as §2
MOLT-4 = assay: Cytotoxicity against human MOLT4 cells assessed as cell growth at 10 uM; details: read-out: Activity; summary of the method: as §2
MDA-MB-231 = assay: Cytotoxicity against human MDA-MB-231 cells assessed as cell growth at 10 uM; details: read-out: Activity; summary of the method: as §2
SNB-75 = assay: Cytotoxicity against human SNB75 cells assessed as cell growth at 10 uM; details: read-out: Activity; summary of the method: as §2
M14 = assay: Cytotoxicity against human M14 cells assessed as cell growth at 10 uM; details: read-out: Activity; summary of the method: as §2
NCI-H460 = assay: Cytotoxicity against human NCI-H460 cells assessed as cell growth at 10 uM; details: read-out: Activity; summary of the method: as §2
MCF7 = assay: Cytotoxicity against human MCF7 cells assessed as cell growth at 10 uM; details: read-out: Activity; summary of the method: as §2
Malme-3M = assay: Cytotoxicity against human MALME-3M cells assessed as cell growth at 10 uM; details: read-out: Activity; summary of the method: as §2
UO-31 = assay: Cytotoxicity against human UO31 cells assessed as cell growth at 10 uM; details: read-out: Activity; summary of the method: as §2
HCT-116 = assay: Cytotoxicity against human HCT116 cells assessed as cell growth at 10 uM; details: read-out: Activity; summary of the method: as §1
[1] = Cytotoxicity against human Hs 578T cells assessed as cell growth at 10 uM; details: read-out: Activity; summary of the method: as §1
KM12 = assay: Cytotoxicity against human KM12 cells assessed as cell growth at 10 uM; details: read-out: Activity; summary of the method: as §2
RXF 393 = assay: Cytotoxicity against human RXF393 cells assessed as cell growth at 10 uM; details: read-out: Activity; summary of the method: as §2
HL-60(TB) = assay: Cytotoxicity against human HL-60(TB) cells assessed as cell growth at 10 uM; details: read-out: Activity
Summary of the method: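 NCI 60-cell panel screen at a single concentration of 10 µM. Cells are grown in RPMI 1640 with 5% FBS and 2 mM L-glutamine and read by SRB protein staining at 515 nm. Percent growth is measured relative to time-zero and untreated controls; inhibition % is 100 minus growth %.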

MDA-MB-435 = assay: Cytotoxicity against human MDA-MB-435 cells assessed as cell growth at 10 uM; details: read-out: Activity; summary of the method: as §2
DU-145 = assay: Cytotoxicity against human DU145 cells assessed as cell growth at 10 uM; details: read-out: Activity; summary of the method: as §1
SN12C = assay: Cytotoxicity against human SN12C cells assessed as cell growth at 10 uM; details: read-out: Activity; summary of the method: as §2
786-0 = assay: Cytotoxicity against human 786-0 cells assessed as cell growth at 10 uM; details: read-out: Activity; summary of the method: as §1
[2] = Cytotoxicity against human […] cells assessed as cell growth at 10 uM; details: read-out: Activity; summary of the method: as §2
IGROV-1 = assay: Cytotoxicity against human IGROV1 cells assessed as cell growth at 10 uM; details: read-out: Activity; summary of the method: as §1
OVCAR-4 = assay: Cytotoxicity against human OVCAR4 cells assessed as cell growth at 10 uM; details: read-out: Activity; summary of the method: as §2
TK-10 = assay: Cytotoxicity against human TK10 cells assessed as cell growth at 10 uM; details: read-out: Activity; summary of the method: as §2
SK-MEL-2 = assay: Cytotoxicity against human SK-MEL-2 cells assessed as cell growth at 10 uM; details: read-out: Activity; summary of the method: as §2
UACC-62 = assay: Cytotoxicity against human UACC62 cells assessed as cell growth at 10 uM; details: read-out: Activity; summary of the method: as §2
A549 = assay: Cytotoxicity against human A549 cells assessed as cell growth at 10 uM; details: read-out: Activity; summary of the method: as §1
SF-268 = assay: Cytotoxicity against human SF268 cells assessed as cell growth at 10 uM; details: read-out: Activity; summary of the method: as §2
SW-620 = assay: Cytotoxicity against human SW620 cells assessed as cell growth at 10 uM; details: read-out: Activity; summary of the method: as §2
EKVX = assay: Cytotoxicity against human EKVX cells assessed as cell growth at 10 uM; details: read-out: Activity; summary of the method: as §1
SF-295 = assay: Cytotoxicity against human SF295 cells assessed as cell growth at 10 uM; details: read-out: Activity; summary of the method: as §2
K562 = assay: Cytotoxicity against human K562 cells assessed as cell growth at 10 uM; details: read-out: Activity; summary of the method: as §1
UACC-257 = assay: Cytotoxicity against human UACC257 cells assessed as cell growth at 10 uM; details: read-out: Activity; summary of the method: as §2
PC-3 = assay: Cytotoxicity against human PC3 cells assessed as cell growth at 10 uM; details: read-out: Activity; summary of the method: as §2
NCI/ADR-RES = assay: Cytotoxicity against human NCI/ADR-RES cells assessed as cell growth at 10 uM; details: read-out: Activity; summary of the method: as §2
HOP-92 = assay: Cytotoxicity against human HOP92 cells assessed as cell growth at 10 uM; details: read-out: Activity; summary of the method: as §1
[3] = Growth inhibition of human NCI60 cells at 10 uM after 48 hrs by sulforhodamine B assay relative to control; details: NCI60, 48 h, read-out: GI
Summary of the method: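 Single-dose NCI screen at 10 µM across the 60-line panel, 48 h exposure at 37 °C after a 24 h preincubation. Adherent cells were fixed with cold TCA and stained with 0.4% SRB, and absorbance was read at 515 nm. Inhibition % was taken as 100 minus growth %, and the mean across all lines was reported.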

SK-OV-3 = assay: Cytotoxicity against human SKOV3 cells assessed as cell growth at 10 uM; details: read-out: Activity; summary of the method: as §2
NCI-H226 = assay: Cytotoxicity against human NCI-H226 cells assessed as cell growth at 10 uM; details: read-out: Activity; summary of the method: as §2
SF-539 = assay: Cytotoxicity against human SF539 cells assessed as cell growth at 10 uM; details: read-out: Activity; summary of the method: as §2
BT-549 = assay: Cytotoxicity against human BT549 cells assessed as cell growth at 10 uM; details: read-out: Activity; summary of the method: as §1
CCRF-CEM = assay: Cytotoxicity against human CCRF-CEM cells assessed as cell growth at 10 uM; details: read-out: Activity; summary of the method: as §1
HCT-15 = assay: Cytotoxicity against human HCT15 cells assessed as cell growth at 10 uM; details: read-out: Activity; summary of the method: as §1
A498 = assay: Cytotoxicity against human A498 cells assessed as cell growth at 10 uM; details: read-out: Activity; summary of the method: as §1
NCI-H522 = assay: Cytotoxicity against human NCI-H522 cells assessed as cell growth at 10 uM; details: read-out: Activity; summary of the method: as §2
T47D = assay: Cytotoxicity against human T47D cells assessed as cell growth at 10 uM; details: read-out: Activity; summary of the method: as §2

COc1cc(C)cc(-c2nn(CC#N)cc2-c2ccnc(-c3cccc(NC(C)=O)c3)c2)c1
growth at 10 µM (HCC 2998): 101% | growth at 10 µM (HOP-62): 98.5% | growth at 10 µM (LOX IMVI): 97.5% | growth at 10 µM (SK-MEL-28): 104% | growth at 10 µM (MDA-MB-468): 82.8% | growth at 10 µM (SNB-19): 89.6% | growth at 10 µM (SR): 80.9% | growth at 10 µM (U-251): 94.3% | growth at 10 µM (OVCAR-3): 109% | growth at 10 µM (NCI-H23): 95.3% | growth at 10 µM (NCI-H322M): 96.9% | growth at 10 µM (COLO 205): 93.5% | growth at 10 µM (CAKI-1): 77.3% | growth at 10 µM (ACHN): 88% | growth at 10 µM (OVCAR-8): 88% | growth at 10 µM (SK-MEL-5): 36.9% | growth at 10 µM (HT-29): 99.4% | growth at 10 µM (OVCAR-5): 91.6% | growth at 10 µM (MOLT-4): 82.8% | growth at 10 µM (MDA-MB-231): 86.5% | growth at 10 µM (SNB-75): 72.4% | growth at 10 µM (M14): 96.3% | growth at 10 µM (NCI-H460): 107% | growth at 10 µM (MCF7): 85% | growth at 10 µM (Malme-3M): 108% | growth at 10 µM (UO-31): 63.6% | growth at 10 µM (HCT-116): 96.4% | growth at 10 µM [1]: 99% | growth at 10 µM (KM12): 109% | growth at 10 µM (RXF 393): 81.5% | growth at 10 µM (HL-60(TB)): 74.9% | growth at 10 µM (MDA-MB-435): 99.6% | growth at 10 µM (DU-145): 105% | growth at 10 µM (SN12C): 83% | growth at 10 µM (786-0): 84% | growth at 10 µM [2]: 73.9% | growth at 10 µM (IGROV-1): 98.4% | growth at 10 µM (OVCAR-4): 99.7% | growth at 10 µM (TK-10): 87.1% | growth at 10 µM (SK-MEL-2): 92.1% | growth at 10 µM (UACC-62): 81.7% | growth at 10 µM (A549): 86.7% | growth at 10 µM (SF-268): 97.3% | growth at 10 µM (SW-620): 104% | growth at 10 µM (EKVX): 101% | growth at 10 µM (SF-295): 102% | growth at 10 µM (K562): 86.4% | growth at 10 µM (UACC-257): 89.7% | growth at 10 µM (PC-3): 85.8% | growth at 10 µM (NCI/ADR-RES): 87.3% | growth at 10 µM (HOP-92): 79.6% | inhibition of growth at 10 µM [3]: 1.18% | growth at 10 µM (SK-OV-3): 93.3% | growth at 10 µM (NCI-H226): 93.1% | growth at 10 µM (SF-539): 84.5% | growth at 10 µM (BT-549): 79.1% | growth at 10 µM (CCRF-CEM): 83.9% | growth at 10 µM (HCT-15): 94.5% | growth at 10 µM (A498): 74.2% | growth at 10 µM (NCI-H522): 82.5% | growth at 10 µM (T47D): 79.3%
